# Screening results from PubChem BioAssay.
# Only some compounds are listed: those with a hit (about 12% of all), similar ones and a draw of the others.
# Wee1 degr inh – Wee1 degradation inhibitors, primary screen, cell-based, HeLa, Wee1K328M-luciferase, luminescence | HeLa Luc-Wee1K328M stability; 100% = proteasome inhibitor MG132 effect | reporter increase, % at 5 µM | hit rate 1.2% among 220,000;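 active = activation above the mean of all tested compounds plus 3 SD, set per screening run, cut at about 8.8% in these data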;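 also: cells exposed to compound for 20 h before luminescence read; 0% = DMSO alone and 100% = MG132 at 30 µM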
# PKD1 inh – inhibitors of human PKD1 kinase, biochemical, fluorescence polarization; inhibition, % (concentration not given with the values); PKD1 kinase fluorescence polarization assay; hit rate 0.056% among 200,000; Serine/threonine-protein kinase D1 (Homo sapiens), Q15139
# Target sequence (Q15139 whole entry, looked up): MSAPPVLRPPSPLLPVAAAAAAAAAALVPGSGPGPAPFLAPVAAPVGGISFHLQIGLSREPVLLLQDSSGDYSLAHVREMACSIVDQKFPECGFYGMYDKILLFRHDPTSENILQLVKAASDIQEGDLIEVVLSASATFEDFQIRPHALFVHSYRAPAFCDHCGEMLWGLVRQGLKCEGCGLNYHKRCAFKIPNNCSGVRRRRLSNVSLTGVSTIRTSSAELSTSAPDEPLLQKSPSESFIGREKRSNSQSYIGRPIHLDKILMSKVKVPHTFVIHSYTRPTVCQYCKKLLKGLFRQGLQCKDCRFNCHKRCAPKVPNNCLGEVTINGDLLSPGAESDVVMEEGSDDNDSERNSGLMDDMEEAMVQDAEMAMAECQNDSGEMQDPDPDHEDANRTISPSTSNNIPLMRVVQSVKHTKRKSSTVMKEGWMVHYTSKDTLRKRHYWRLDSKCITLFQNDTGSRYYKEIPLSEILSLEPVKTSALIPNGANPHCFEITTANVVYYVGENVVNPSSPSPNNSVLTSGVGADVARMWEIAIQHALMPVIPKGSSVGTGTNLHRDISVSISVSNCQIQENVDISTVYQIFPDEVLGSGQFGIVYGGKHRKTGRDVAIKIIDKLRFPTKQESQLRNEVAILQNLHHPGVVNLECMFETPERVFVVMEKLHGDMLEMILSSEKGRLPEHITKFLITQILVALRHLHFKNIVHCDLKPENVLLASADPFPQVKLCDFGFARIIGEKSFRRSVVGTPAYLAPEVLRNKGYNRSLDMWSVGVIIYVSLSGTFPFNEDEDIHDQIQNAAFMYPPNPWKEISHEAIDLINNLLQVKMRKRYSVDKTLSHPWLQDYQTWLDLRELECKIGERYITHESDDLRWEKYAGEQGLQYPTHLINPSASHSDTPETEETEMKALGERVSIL
# Rad51 HR inh – human RAD51 strand exchange inhibitors, primary screen, biochemical, fluorescence; hRad51 DNA strand exchange, fluorescence dequenching; DNA repair protein RAD51 homolog 1 (Homo sapiens), Q06609; AID 1385, 2008; inhibition, % at 10 µM; hit rate 0.085% among 200,000;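 active = inhibition above 40% at the single screening dose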;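 also: 0% = DMSO control wells and 100% = blanks with heterologous ssDNA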
#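 Test system – preformed human Rad51 ssDNA filaments · Reagent – Donor/quencher-labelled 47-bp dsDNA substrate · Incubation – 37 °C 15-min filament assembly, 30-min compound preincubation, 15-min exchange · Signal – FRET fluorescence dequenching, excitation 485 nm, emission 520 nm · Read-out – percent inhibition from fluorescence, normalised to plate control and blank means · Benchmarks – plate control and blank wells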
# CHOP inhibitor – inhibitors of CHOP promoter induction, primary screen, cell-based, unfolded protein response, luciferase reporter; inhibition, % at 10 µM; CHO-K1 CHOP-promoter luciferase, tunicamycin-induced, 15-18 h; hit rate 3.8% among 220,000;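 active = compounds that reduced the stress-induced luciferase reporter signal by more than about 70% of percent inhibition, limit read from the data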;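 also: 0% = tunicamycin plus vehicle and 100% = wells without tunicamycin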
# Lmaj promast – Leishmania major promastigote growth inhibition, primary screen. Leishmania major promastigotes, resazurin fluorescence viability. inhibition, % at 10 µM. hit rate 9% among 200,000;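 also: promastigotes grown with compound for 44 hours at 28 °C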
# Arbovirus inh – antivirals against arbovirus infection, primary screen, cell-based, full library, 10K replicate subset. arbovirus infection cell-based antiviral screen. inhibition, % at 10 µM. hit rate 0.37% among 200,000. AID 1251, 2008; in the data active = inhibition above about 30%
# * hit, by the source's call; . = not tested or not shown. Rule as the data show it, unless noted: active = inhibition above about 50%; inactive = the rest.
SMILES,Wee1 degr inh,PKD1 inh,Rad51 HR inh,CHOP inhibitor,Lmaj promast,Arbovirus inh
CC(=O)c1c(C)[nH]c(C(=O)OCC(=O)Nc2cc(S(=O)(=O)N3CCCC3)ccc2Cl)c1C,1,0,2,39,72*,10
O=C(CSc1nnc2c(n1)[nH]c1ccccc12)OCc1ccccc1,-2,7,9,-1,79*,5
CCN(CC)c1ccc(/C=N\NC(N)=O)cc1,-3,-5,-8,-15,-2,-6
Cc1ccc(-c2csc3ncnc(SCC(=O)Nc4nnc(C)s4)c23)cc1,-1,-5,-5,74*,-7,-3
Cc1oc(-c2cccc3ccccc23)nc1CN1CCN(c2ncnc3ccccc23)CC1,0,1,9,82*,14,-25
CC(=O)Nc1ccc(/C=C2\Sc3ccccc3C2=O)cc1,0,.,-4,29,.,.
CC(C)CC(NC(=O)C(COC(C)(C)C)NC(=O)C(Cc1ccc(O)cc1)NC(=O)C(CO)NC(=O)C(Cc1c[nH]c2ccccc12)NC(=O)C(Cc1cnc[nH]1)NC(=O)C1CCC(=O)N1)C(=O)N[C@@H](CCCN=C(N)N)C(=O)N1CCCC1C(=O)NNC(N)=O (some centres not stated),.,.,0,.,.,.
CCCN1C2=C(C(=O)CC(C)(C)C2)C(c2ccc(F)cc2)C2=C1c1ccccc1C2=O (configuration not stated),0,-8,-5,55,72*,-7
CC(C)(C)NC(=O)C(c1ccco1)N(C(=O)Cn1nnc(-c2ccc(F)cc2)n1)c1ccccc1 (configuration not stated),-2,-17,.,.,28,.
CCOC(=O)N1CCN(c2nc(-c3ccco3)cc(C(F)(F)F)n2)CC1,-2,0,-4,86*,11,5
O=C(/C=N/O)Nc1ccc2sc3ccccc3c2c1,-5,.,10,37,.,.
COc1ccc(C(NC(C)=O)c2ccc3cccnc3c2O)c(OC)c1 (configuration not stated),.,.,-2,.,.,-32
COC(=O)c1cnc(SCc2ccc(Cl)cc2)n1C,-2,1,1,75*,1,4
Cc1nn(CC(=O)NNC(=O)c2ccccc2F)c([N+](=O)[O-])c1Br,8,.,9,16,.,.
CN(C)c1ccc(/C=C/C(=O)c2ccc3c(c2)OCCO3)cc1[N+](=O)[O-],-2,-7,0,-34,92*,23
O=C1/C(=N\S(=O)(=O)c2cccs2)C([n+]2cccc(Cc3ccccc3)c2)=C([O-])c2ccccc21,-2,.,-467,65,.,.
Nc1nc(C(=O)N2CCOCC2)nn1S(=O)(=O)c1ccc(Cl)cc1,-2,14,-3,-4,-6,14
O=c1n(Cc2ccccc2F)c2ccccc2n1Cc1ccccc1F,0,-5,4,74*,10,-13
Cc1ccc(-c2oc3ncnc(N)c3c2-c2ccc(C)cc2)cc1,3,-10,4,82*,-6,-4
O=C(CSCc1ccc(Br)cc1)N1CCCC1,-1,0,-41,-4,-3,-1
O=C(CSc1n[nH]c(=O)n1C1CC1)NCc1ccccc1,-5,.,.,-9,.,.
O=c1[nH]c(CSc2nc3ccccc3[nH]2)nc2c1cnn2-c1ccccc1,2,-7,4,56,69*,19
Cc1onc(-c2ccccc2Cl)c1NC(=O)NCc1cccs1,-1,.,16,-1,.,.
COc1cc2[nH]c(=O)n(CCC(=O)NCCCN3CCN(c4ccccc4F)CC3)c(=O)c2cc1OC,-1,5,3,23,-1,3
Cc1cccc(NC(=O)Cn2nnc3ccccc32)c1,8,6,12,-22,26,5
SMILES,Wee1 degr inh,PKD1 inh,Rad51 HR inh,CHOP inhibitor,Lmaj promast,Arbovirus inh
COc1ccc(Cn2c(/C=C/c3ccccc3)nc3ccccc32)cc1,0,4,-1,47,37,-24
CCCCNC(=O)CNC(=S)N(Cc1ccccc1F)C1CCCCC1,9.1*,-5,8,42,6,-3
COCCNCC(=O)Nc1ccc(C)c(S(=O)(=O)N2CCCCC2)c1,-3,-6,-1,14,-3,13
Cn1c(N)c(C(=O)COC(=O)C2(c3ccc(F)cc3)CCCC2)c(=O)n(C)c1=O,0,-1,8,50,0,-3
CN(C)NC(=S)NC1CCS(=O)(=O)C1 (configuration not stated),-1,.,0,-7,.,.
Brc1ccc2c(c1)OCCOCCOCCOCCOCCOCCO2,1,-14,22,23,-5,9
Cc1ccc(-c2cc(C(=O)NCc3ccccn3)c3ccccc3n2)cc1C,7,-9,-1,15,88*,-11
NC(=O)COC(=O)c1cc(=O)[nH]c2ccccc12,3,.,14,-2,.,.
COc1ccc(Cl)cc1NC(=O)c1nc2nc(C)cc(C(F)F)n2n1,-1,-10,2,74*,-7,-6
COc1ccccc1C(=O)NNC(=O)c1cccc(F)c1,4,4,.,31,-1,-6
CC(=O)C1=C(C)NC(SCC(=O)c2ccccc2)=C(C#N)C1c1ccco1 (configuration not stated),-3,13,-6,-2,8,-3
CSc1cc(C)c(OCC(=O)Nc2ccc(NC(C)=O)cc2)c(C)c1,2,-10,6,-15,-9,-16
CCn1c(CNc2ccc(Cl)cc2)nnc1SCC#N,-4,6,-7,44,-3,4
COC(=O)c1oc2ccccc2c1NC(=O)CN1CCCC1,2,-8,4,72*,-7,-3
Cc1nn(C)c(Cl)c1CN1CCN(C2CCCCC2)C(CCO)C1 (configuration not stated),-4,-5,6,-1,-4,1
O=C(Nc1c(F)cccc1F)c1cnc(N2CCN(c3ccccn3)CC2)c2ccccc12,-1,1,-7,36,79*,-8
COc1cccc(C(=O)Oc2c(Br)cc(Br)cc2/C=N/NC(=O)c2cc(C)[nH]n2)c1,-3,4,0,66,78*,-25
